Data as given in ChEMBL document CHEMBL4196194, “De Novo Design of α-Helical Lipopeptides Targeting Viral Fusion Proteins: A Promising Strategy for Relatively Broad-Spectrum Antiviral Drug Discovery” (J Med Chem, 2018).
The source made the active and inactive calls. No cut-off for these calls is given here. Where a SMILES comes first, the peptide text is derived from it. [ ]: non-standard residue; d: D form. The star is where a group is joined. Palmitoyl = CCCCCCCCCCCCCCCC(=O)*; βAla = NCCC(=O)O

Experiments:
[1] = Cytotoxicity in human HuH7 cells assessed as reduction in cell viability incubated for 48 hrs by CCK8 assay; type: cell-based, Huh-7
In short: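 Huh-7 cells (1 × 10^5 cells/mL suspension seeded) grown 12 h at 37 °C, 5% CO2, then serially diluted peptide added for 48 h; untreated blank and Triton X-100 controls. CCK-8 added for 2 h, absorbance at 450 nm.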

[2] = Inhibition of MERS-CoV spike protein-mediated cell-cell fusion in 293T/MERS/EGPF cells assessed as reduction in cell fusion incubated for 4 hrs by inverted fluorescence microscopy; type: cell-based, Middle East respiratory syndrome-related coronavirus
In short: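 Huh-7 cells expressing DPP4 plated 5 × 10^4/well, 5 h at 37 °C; serially diluted peptide added, then 293T cells carrying MERS-CoV S and EGFP (or EGFP-only control cells), 1 × 10^4/well. After 4 h coculture at 37 °C, fused and unfused effector cells counted by fluorescence microscopy.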

[3] = Cytotoxicity in MDCK cells assessed as reduction in cell viability incubated for 72 hrs by cell-titer-Glo cell viability assay; type: cell-based, Canis lupus familiaris; settings: dog
[4] = tested on: Middle East respiratory syndrome-related coronavirus; assay: Antiviral activity against MERS-CoV pseudovirus infected in human HuH7 cells treated with 30 mins pre-treated pseudovirus/compopund mixture and measured after 48 hrs by luciferase reporter assay; type: functional, organism-based
In short: (§1)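 Serially diluted peptide premixed with MERS-CoV pseudovirus 30 min at 37 °C, then added to Huh-7 cells; medium replaced at 12 h postinfection and cells cultured a further 48 h at 37 °C before luciferase read-out.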

[5] = tested on: Influenza A virus; assay: Antiviral activity against Influenza A virus (A/Puerto Rico/8/1934(H1N1)) infected in HEK293T cells assessed as inhibition of viral replicon activity up to 40 uM incubated for 30 hrs by dual-Glo luciferase assay; type: functional, organism-based
In short: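 HEK293T cells (2.5 × 10^4/well) transfected with plasmids for NP, PB1, PB2, PA plus p0LN-S-Luc firefly and pRL-SV40 Renilla reporters; serially diluted compound added 6 h post-transfection, luciferase read after 30 h by Dual-Glo. Activity = firefly/Renilla ratio; % inhibition normalized to positive and negative controls, curve-fitted; three independent measurements.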

[6] = tested on: Middle East respiratory syndrome-related coronavirus; assay: Antiviral activity against MERS-CoV pseudovirus infected in human HuH7 cells treated with 30 mins pre-treated pseudovirus/compopund mixture up to 40 uM and measured after 48 hrs by luciferase reporter assay; type: functional, organism-based; in short: as §1
[7] = tested on: Lipid bilayer; assay: Binding affinity to POPC LUV liposome system at 15 uM
In short: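 Isothermal titration calorimetry at 25 °C. POPC large unilamellar vesicles (13 mM in the syringe) were titrated into peptide in the cell (15 μM) over 20 injections, 120 s apart, with stirring at 750 rpm. The binding constant was derived from the heat released during peptide–lipid binding.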

Compound: CCCCCCCCCCCCCCCC(=O)NCCCC[C@H](NC(=O)CCNC(=O)[C@H](CCCCN)NC(=O)[C@H](CCCCN)NC(=O)[C@H](CO)NC(=O)[C@H](Cc1ccccc1)NC(=O)[C@H](CCC(=O)O)NC(=O)[C@H](CCC(=O)O)NC(=O)[C@H](Cc1ccccc1)NC(=O)[C@H](CCCCN)NC(=O)[C@H](CCCCN)NC(=O)[C@H](CO)NC(=O)[C@H](Cc1ccccc1)NC(=O)[C@H](CCC(=O)O)NC(=O)[C@H](CCC(=O)O)NC(=O)[C@H](Cc1ccccc1)NC(=O)[C@H](CCCCN)NC(=O)[C@H](CCCCN)NC(=O)[C@H](CO)NC(=O)[C@H](Cc1ccccc1)NC(=O)[C@H](CCC(=O)O)NC(=O)[C@H](CCC(=O)O)NC(=O)[C@H](Cc1ccccc1)NC(=O)[C@H](CCCCN)NC(=O)[C@H](CCCCN)NC(=O)[C@H](CO)NC(=O)[C@H](Cc1ccccc1)NC(=O)[C@H](CCC(=O)O)NC(=O)[C@H](CCC(=O)O)NC(=O)[C@H](Cc1ccccc1)NC(=O)[C@H](CCCCN)NC(=O)[C@H](CCCCN)NC(=O)[C@H](CO)NC(=O)[C@H](Cc1ccccc1)NC(=O)[C@H](CCC(=O)O)NC(=O)[C@H](CCC(=O)O)NC(=O)[C@H](Cc1ccccc1)NC(C)=O)C(N)=O (Ac-FEEFSKKFEEFSKKFEEFSKKFEEFSKKFEEFSKK[βAla]K(Palmitoyl)-NH2)
- CC50 at 48 h [1]: > 100 µM
- EC50 [2]: 3.11 µM

Compound: CCCCCCCCCCCCCCCC(=O)NCCCC[C@H](NC(=O)CCNC(=O)[C@H](CCCCN)NC(=O)[C@H](CCCCN)NC(=O)[C@H](Cc1ccc(O)cc1)NC(=O)[C@@H](NC(=O)[C@H](CCC(=O)O)NC(=O)[C@H](CCC(=O)O)NC(=O)[C@@H](NC(=O)[C@H](CCCCN)NC(=O)[C@H](CCCCN)NC(=O)[C@H](Cc1ccc(O)cc1)NC(=O)[C@@H](NC(=O)[C@H](CCC(=O)O)NC(=O)[C@H](CCC(=O)O)NC(=O)[C@@H](NC(=O)[C@H](CCCCN)NC(=O)[C@H](CCCCN)NC(=O)[C@H](Cc1ccc(O)cc1)NC(=O)[C@@H](NC(=O)[C@H](CCC(=O)O)NC(=O)[C@H](CCC(=O)O)NC(=O)[C@@H](NC(=O)[C@H](CCCCN)NC(=O)[C@H](CCCCN)NC(=O)[C@H](Cc1ccc(O)cc1)NC(=O)[C@@H](NC(=O)[C@H](CCC(=O)O)NC(=O)[C@H](CCC(=O)O)NC(=O)[C@@H](NC(=O)[C@H](CCCCN)NC(=O)[C@H](CCCCN)NC(=O)[C@H](Cc1ccc(O)cc1)NC(=O)[C@@H](NC(=O)[C@H](CCC(=O)O)NC(=O)[C@H](CCC(=O)O)NC(=O)[C@@H](NC(C)=O)[C@@H](C)CC)[C@@H](C)CC)[C@@H](C)CC)[C@@H](C)CC)[C@@H](C)CC)[C@@H](C)CC)[C@@H](C)CC)[C@@H](C)CC)[C@@H](C)CC)[C@@H](C)CC)C(N)=O (Ac-IEEIYKKIEEIYKKIEEIYKKIEEIYKKIEEIYKK[βAla]K(Palmitoyl)-NH2)
- CC50 at 72 h [3]: > 100 µM

Compound: CC[C@H](C)[C@H](NC(C)=O)C(=O)N[C@@H](CCC(=O)O)C(=O)N[C@@H](CCC(=O)O)C(=O)N[C@H](C(=O)N[C@@H](CCC(N)=O)C(=O)N[C@@H](CCCCN)C(=O)N[C@@H](CCCCN)C(=O)N[C@H](C(=O)N[C@@H](CCC(=O)O)C(=O)N[C@@H](CCC(=O)O)C(=O)N[C@H](C(=O)N[C@@H](CCC(N)=O)C(=O)N[C@@H](CCCCN)C(=O)N[C@@H](CCCCN)C(=O)N[C@H](C(=O)N[C@@H](CCC(=O)O)C(=O)N[C@@H](CCC(=O)O)C(=O)N[C@H](C(=O)N[C@@H](CCC(N)=O)C(=O)N[C@@H](CCCCN)C(=O)N[C@@H](CCCCN)C(=O)N[C@H](C(=O)N[C@@H](CCC(=O)O)C(=O)N[C@@H](CCC(=O)O)C(=O)N[C@H](C(=O)N[C@@H](CCC(N)=O)C(=O)N[C@@H](CCCCN)C(=O)N[C@@H](CCCCN)C(=O)N[C@H](C(=O)N[C@@H](CCC(=O)O)C(=O)N[C@@H](CCC(=O)O)C(=O)N[C@H](C(=O)N[C@@H](CCC(N)=O)C(=O)N[C@@H](CCCCN)C(=O)N[C@@H](CCCCN)C(=O)NCCC(=O)N[C@@H](CCCCNC(C)=O)C(N)=O)[C@@H](C)CC)[C@@H](C)CC)[C@@H](C)CC)[C@@H](C)CC)[C@@H](C)CC)[C@@H](C)CC)[C@@H](C)CC)[C@@H](C)CC)[C@@H](C)CC (Ac-IEEIQKKIEEIQKKIEEIQKKIEEIQKKIEEIQKK[βAla]K(Ac)-NH2)
- Activity [4]: inactive
- inhibition [5]: inactive
- Activity [6]: inactive
- Activity [7]: inactive
